Read-outs that look alike come from different tables or passages of the source.
Tests used:
[1] = system: Pf lipase (Pseudomonas fluorescens lipase); experiment: fluorescent esterase assay; format: biochemical; details: pH 6.8, 25 °C, 1 mM MgCl2
Outline: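 Commercial lipase, stored in glycerol-containing buffer at −20 °C, was used at 4.6 nM final. Acetyl, propionyl or butyryl 4-methylumbelliferyl esters were freshly diluted in ice-cold buffer (137 mM NaCl, 2.7 mM KCl). Reactions ran at 25 °C, with fluorescence (Ex 355, Em 444) read every minute and converted via a 4-methylumbelliferone standard curve. No-protein backgrounds were subtracted, and 10-min points were used. Km came from non-linear fits of duplicate/triplicate reactions.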

[2] = target: T1, MBP-CpHDAC3 (recombinant CpHDAC3) (Cryptosporidium parvum, UniProt Q5CPX0); experiment: Fluor de Lys fluorogenic deacetylase assay; format: biochemical
T1 sequence (Q5CPX0 1-973): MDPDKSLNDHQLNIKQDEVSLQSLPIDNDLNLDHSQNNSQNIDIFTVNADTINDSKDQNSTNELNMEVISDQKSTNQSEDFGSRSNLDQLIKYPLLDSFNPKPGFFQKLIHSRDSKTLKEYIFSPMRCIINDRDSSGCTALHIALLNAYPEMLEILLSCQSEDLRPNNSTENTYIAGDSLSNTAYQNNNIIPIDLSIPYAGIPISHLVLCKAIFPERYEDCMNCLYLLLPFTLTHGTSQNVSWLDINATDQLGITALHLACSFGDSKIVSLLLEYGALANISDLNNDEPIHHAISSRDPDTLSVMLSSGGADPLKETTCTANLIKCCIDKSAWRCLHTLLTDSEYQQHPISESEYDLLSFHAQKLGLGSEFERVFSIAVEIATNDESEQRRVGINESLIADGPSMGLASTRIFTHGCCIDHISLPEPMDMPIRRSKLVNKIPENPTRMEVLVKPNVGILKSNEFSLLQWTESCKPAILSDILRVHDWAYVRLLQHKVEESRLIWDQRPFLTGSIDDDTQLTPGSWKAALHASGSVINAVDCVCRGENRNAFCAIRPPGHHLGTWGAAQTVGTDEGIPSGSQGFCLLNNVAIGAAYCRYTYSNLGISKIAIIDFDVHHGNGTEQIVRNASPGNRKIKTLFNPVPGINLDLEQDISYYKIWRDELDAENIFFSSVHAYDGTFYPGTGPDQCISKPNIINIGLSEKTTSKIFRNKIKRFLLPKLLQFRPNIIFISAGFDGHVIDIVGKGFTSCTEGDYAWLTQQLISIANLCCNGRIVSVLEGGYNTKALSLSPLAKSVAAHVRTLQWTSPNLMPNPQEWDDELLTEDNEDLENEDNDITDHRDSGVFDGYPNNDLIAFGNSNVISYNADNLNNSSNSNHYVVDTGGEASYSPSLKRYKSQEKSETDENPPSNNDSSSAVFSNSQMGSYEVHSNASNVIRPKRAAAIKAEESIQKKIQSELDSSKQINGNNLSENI

[3] = target: T1, MBP-CpHDAC3 (recombinant CpHDAC3); experiment: Fluor de Lys fluorogenic deacetylase assay; format: biochemical; details: pH 8.1, 20 °C, 1 mM MgCl2
[4] = substrate: CCC(=O)Oc1ccc2c(C)cc(=O)oc2c1; experiment: fluorescent esterase assay; format: biochemical, Cryptosporidium parvum; details: pH 6.8, 25 °C, 1 mM MgCl2
[5] = substrate: CC(=O)Oc1ccc2c(C)cc(=O)oc2c1; experiment: fluorescent esterase assay; format: biochemical, Cryptosporidium parvum; details: pH 6.8, 25 °C, 1 mM MgCl2

In the case of `CC(=O)Oc1ccc2c(C)cc(=O)oc2c1` [4-methylumbelliferyl-acetate], the Km ([1]; read-out: Acetyl esterase / Km) is reported as 230 ± 48 µM.

`CCCC(=O)Oc1ccc2c(C)cc(=O)oc2c1` [4-methylumbelliferyl-butyrate] gave a Km ([1]; read-out: Butyryl esterase / Km) of 260 ± 30 µM.

`CCC(=O)Oc1ccc2c(C)cc(=O)oc2c1` [4-methylumbelliferyl-propionate] showed a Km ([1]; read-out: Propionyl esterase / Km) of 710 ± 390 µM.

`Cn1cc(C(=O)Cc2ccccc2)cc1C=CC(=O)NO` [APHA 8] showed an IC50 [2] of 310 ± 1.2 nM.

`C=C[C@@H](O)[C@@H]1O[C@H]1/C=C/[C@@H]1O[C@H]1[C@@H](C)O` [Depudecin] showed an IC50 [2] of 86 ± 2.4 nM.

Molecule `CC(/C=C/C(=O)NO)=C\[C@@H](C)C(=O)c1ccc(N(C)C)cc1` [Trichostatin A] has an IC50 [2] of 18 ± 1.3 nM.

`O=C(CCCCCCC(=O)Nc1ccccc1)NO` [Vorinostat] gave an IC50 [2] of 89 ± 7.9 nM.

Fluor de Lys substrate was tested, and the Km [3] was 61 ± 3.4 µM.

B1: MBP-CpHDAC3 (recombinant CpHDAC3) (Cryptosporidium parvum Iowa II) (protein)
chain: T1 sequence (Q5CPX0 1-973)
For B1, the Km [4] was 77 ± 30 µM, the kcat [4] was 0.00058 ± 9.2e-05 s⁻¹ and the Km [5] was 89 ± 18 µM. For the same molecule, the kcat [5] was 0.01 ± 0.00089 s⁻¹.

Reference: paper PMC4616004 (International journal for parasitology, 2008)
